The source of these data is ChEMBL document CHEMBL2321718, “Antioxidant activities of thiosemicarbazones from substituted benzaldehydes and N-(tetra-O-acetyl-β-D-galactopyranosyl)thiosemicarbazide” (Eur J Med Chem, 2013).

Molecules are shown by their SMILES.

Type in all cases: functional
Experiment [1] concerns Radical scavenging activity. Nature of the experiment: Antioxidant activity assessed as DPPH radical scavenging activity after 30 mins by spectrophotometry. An outline of the steps:
(§1)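 Wistar-independent cell-free assay: 5 µl sample in 96% ethanol (solutions 0.5, 1.0, 2.0, 4.0, 8.0, 12.0 mM before mixing) added to 195 µl DPPH in 96% ethanol (solution labelled […]). Incubated 30 min at 25 °C, then A518 read. %AA = (A_DPPH − A_sample)/(A_DPPH − A_ethanol)×100. Triplicates averaged. IC50 from linear regression of mean %AA against concentration. Resveratrol positive control.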

In experiment [2] the test system is Radical scavenging activity. Nature of the experiment: Antioxidant activity assessed as DPPH radical scavenging activity at 50 uM after 30 mins by spectrophotometry. The method in brief:
as §1

The test system of experiment [3] is Rattus norvegicus. Nature of the experiment: Antioxidant activity against CCl4-induced oxidative hepatic injury Wistar albino rat model assessed as effect on liver cytosolic SOD activity per mg protein at 100 mg/kg, ip for 7 consecutive days prior to CCL4 challenge measured 24 hrs post CCl4 challenge (reference value: 5.42 +/-0.29 U/mg protein). The following applies: route intraperitoneal. The method in brief: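 Wistar albino rats (100–150 g), 7 per group, dosed i.p. at 100 mg/kg/day for 7 days. Then CCl4 in olive oil (1:1) i.p. at 0.6 mL/kg. Liver taken 24 h later, homogenized in 1.15% KCl-10 mM phosphate/EDTA pH 7.4, cytosol obtained by sequential centrifugation. SOD read as the rate of cytochrome C reduction at 550 nm over 5 min (xanthine/xanthine oxidase, KCN, deoxycholate). Units/mg Lowry protein.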

The subject of experiment [4] is Radical scavenging activity. Nature of the experiment: Antioxidant activity assessed as DPPH radical scavenging activity at 12.5 uM after 30 mins by spectrophotometry. An outline of the steps:
as §1
A general note: The DPPH test is a chemical assay of radical scavenging.

Experiment [5] relates to Radical scavenging activity. Nature of the experiment: Antioxidant activity assessed as DPPH radical scavenging activity at 300 uM after 30 mins by spectrophotometry. An outline of the steps: as §1
Experiment [6] deals with Rattus norvegicus. Nature of the experiment: Antioxidant activity against CCl4-induced oxidative hepatic injury Wistar albino rat model assessed as effect on liver cytosolic catalase activity per mg protein at 100 mg/kg, ip for 7 consecutive days prior to CCL4 challenge measured 24 hrs post CCl4 challenge (reference value: 218.25 +/-11.43 U/mg protein). Particulars: route intraperitoneal.

Experiment [7] relates to Radical scavenging activity. Nature of the experiment: Antioxidant activity assessed as DPPH radical scavenging activity at 25 uM after 30 mins by spectrophotometry. An outline of the steps:
as §1

The test system of experiment [8] is Rattus norvegicus. Nature of the experiment: Antioxidant activity against CCl4-induced oxidative hepatic injury Wistar albino rat model assessed as effect on liver cytosolic GSH-Px activity per mg protein at 100 mg/kg, ip for 7 consecutive days prior to CCL4 challenge measured 24 hrs post CCl4 challenge (reference value: 0.27 +/-0.01 U/mg protein). Particulars: route intraperitoneal.

For experiment [9], the system named is Radical scavenging activity. Nature of the experiment: Antioxidant activity assessed as DPPH radical scavenging activity at 100 uM after 30 mins by spectrophotometry. The method in brief: as §1
Experiment [10] has as its system Radical scavenging activity. Nature of the experiment: Antioxidant activity assessed as DPPH radical scavenging activity at 200 uM after 30 mins by spectrophotometry. An outline of the steps: as §1

Take `Oc1ccc(/C=C/c2cc(O)cc(O)c2)cc1` [RESVERATROL]: in [1], the concentration for half-maximal inhibition (IC50) turned out to be 94 µM. The Activity in experiment [2] was found to be 33.8%; in experiment [3], 7.49 U/mg; in [4], 9.13%; in experiment [5], 75.6%; in [6], 285 U/mg; in experiment [7] it was 22.6%. In addition, the Activity in experiment [8] was found to be 0.35 U/mg; in experiment [9] it was 54%; in experiment [10], 70.4%.
As for `CC(=O)OC[C@H]1O[C@@H](NC(=S)N/N=C/c2ccc([N+](=O)[O-])cc2)[C@H](OC(C)=O)[C@@H](OC(C)=O)[C@H]1OC(C)=O`, the IC50 in [1] was determined as 210 µM. The Activity amounted to 18.5% in [2]; 8.79 U/mg in [3]; 6.11% in experiment [4]; 64.5% in experiment [5]; 352 U/mg in experiment [6]; 11.3% in experiment [7]. In addition, the Activity in experiment [8] is 0.71 U/mg; in experiment [9], 29.1%; in [10] it was 53.3%.
Take `COc1cccc(/C=N/NC(=S)N[C@@H]2O[C@H](COC(C)=O)[C@H](OC(C)=O)[C@H](OC(C)=O)[C@H]2OC(C)=O)c1`: the half-inhibitory concentration (IC50) in experiment [1] is 276 µM. Moreover, the Activity in [2] came to 15.6%; in experiment [3], 8.89 U/mg; in experiment [4] it was 7.34%; in [5] it was 55.1%; in experiment [6], 362 U/mg; in experiment [7], 11.5%. In addition, the Activity in experiment [8] came to 0.71 U/mg; in experiment [9] it was 27.2%; in experiment [10] it was 34%.
On to `COc1cc(/C=N/NC(=S)N[C@@H]2O[C@H](COC(C)=O)[C@H](OC(C)=O)[C@H](OC(C)=O)[C@H]2OC(C)=O)ccc1O`, for which, in experiment [1], the IC50 turned out to be 75 µM. Besides, the Activity in experiment [2] was 45.6%; in experiment [3], 6.57 U/mg; in experiment [4], 9.45%; in experiment [5], 74%; in experiment [6], 290 U/mg; in experiment [7], 27.1%. For the same molecule, the Activity in [8] came to 0.37 U/mg; in [9], 60.3%; in experiment [10], 71.2%.
Turning to `COc1ccc(/C=N/NC(=S)N[C@@H]2O[C@H](COC(C)=O)[C@H](OC(C)=O)[C@H](OC(C)=O)[C@H]2OC(C)=O)cc1O`, in experiment [1], the concentration for half-maximal inhibition (IC50) was found to be 182 µM. The Activity in experiment [2] was determined as 28.2%; in experiment [3], 8.76 U/mg; in [4] it was 8.16%; in experiment [5] it was 69.6%; in experiment [6], 352 U/mg; in [7], 17.4%. In addition, the Activity was 0.59 U/mg in [8], 40.1% in experiment [9] and 56.8% in experiment [10].
As to `CC(=O)OC[C@H]1O[C@@H](NC(=S)N/N=C/c2ccc(O)cc2)[C@H](OC(C)=O)[C@@H](OC(C)=O)[C@H]1OC(C)=O`, in experiment [1], the half-inhibitory concentration (IC50) was 108 µM. Also, the Activity in experiment [2] was found to be 33.3%; in experiment [3], 8.24 U/mg; in experiment [4], 11.4%; in experiment [5], 75.1%; in experiment [6], 332 U/mg; in experiment [7] it was 22.6%. Also, the results for the Activity in [8], in [9] and in experiment [10] were 0.51 U/mg, 49.2% and 68.7%, respectively.
With `CC(=O)OC[C@H]1O[C@@H](NC(=S)N/N=C/c2cccc([N+](=O)[O-])c2)[C@H](OC(C)=O)[C@@H](OC(C)=O)[C@H]1OC(C)=O`, the half-maximal inhibitory concentration (IC50) in experiment [1] is 283 µM. Moreover, the Activity in experiment [2] worked out at 19.6%; in experiment [3], 9.01 U/mg; in [4] it was 7.05%; in experiment [5], 51.2%; in experiment [6] it was 361 U/mg; in experiment [7], 13.7%. The Activity came out at 0.73 U/mg in experiment [8], 26.3% in experiment [9] and 38.3% in experiment [10].
For the molecule `CCOc1cc(/C=N/NC(=S)N[C@@H]2O[C@H](COC(C)=O)[C@H](OC(C)=O)[C@H](OC(C)=O)[C@H]2OC(C)=O)ccc1O`, the concentration for half-maximal inhibition (IC50) in experiment [1] was 71 µM. In addition, the Activity was 45.4% in experiment [2]; 6.45 U/mg in experiment [3]; 14.2% in experiment [4]; 69.2% in experiment [5]; 284 U/mg in experiment [6]; 30.2% in experiment [7]. Also, the Activity in experiment [8] came out at 0.69 U/mg; in experiment [9], 59.4%; in experiment [10] it was 68.3%.
`CC(=O)OC[C@H]1O[C@@H](NC(=S)N/N=C/c2ccc(N(C)C)cc2)[C@H](OC(C)=O)[C@@H](OC(C)=O)[C@H]1OC(C)=O`: the IC50 in experiment [1] was found to be 56 µM. The Activity was 48.9% in experiment [2]; 5.81 U/mg in experiment [3]; 14.3% in experiment [4]; 78.5% in experiment [5]; 295 U/mg in experiment [6]; 30.9% in [7]. Also, the Activity in experiment [8] was determined as 0.71 U/mg; in experiment [9], 68.2%; in experiment [10], 74.5%.
Consider `CC(=O)OC[C@H]1O[C@@H](NC(=S)N/N=C/c2ccc(Br)cc2)[C@H](OC(C)=O)[C@@H](OC(C)=O)[C@H]1OC(C)=O`, for which the IC50 in experiment [1] was more than 300 µM. In addition, the Activity stood at 17.5% in [2]; 9.95 U/mg in experiment [3]; 5.38% in experiment [4]; 44.3% in [5]; 389 U/mg in [6]; 9.04% in [7]. For the same molecule, the figures for the Activity in experiment [8], in experiment [9] and in experiment [10] were 0.98 U/mg, 23.5% and 35.4%, respectively.
For `CC(=O)OC[C@H]1O[C@@H](NC(=S)N/N=C/c2ccc(C(C)C)cc2)[C@H](OC(C)=O)[C@@H](OC(C)=O)[C@H]1OC(C)=O`, the IC50 in [1] was more than 300 µM. For the same molecule, the Activity in experiment [2] was 9.65%; in experiment [3] it was 9.92 U/mg; in [4], 2.17%; in experiment [5], 24.5%; in experiment [6], 391 U/mg; in [7], 5.32%. Besides, the Activity stood at 1.01 U/mg in experiment [8], 15.1% in experiment [9] and 18.1% in experiment [10].
For the molecule `CC(=O)OC[C@H]1O[C@@H](NC(=S)N/N=C/c2ccc(C)cc2)[C@H](OC(C)=O)[C@@H](OC(C)=O)[C@H]1OC(C)=O`, the IC50 in experiment [1] is 206 µM. Besides, the Activity in [2] was 18.1%; in experiment [3], 8.82 U/mg; in experiment [4] it was 7.21%; in experiment [5] it was 65%; in [6], 354 U/mg; in experiment [7], 12.8%. In addition, the Activity came to 0.72 U/mg in experiment [8], 32.8% in experiment [9] and 53.3% in experiment [10].
With `CC(=O)OC[C@H]1O[C@@H](NC(=S)N/N=C/c2ccc(Cl)cc2)[C@H](OC(C)=O)[C@@H](OC(C)=O)[C@H]1OC(C)=O`, the IC50 in [1] is 270 µM. For the same molecule, the Activity in experiment [2] is 17.6%; in [3], 8.91 U/mg; in experiment [4], 7.15%; in experiment [5], 55.4%; in experiment [6], 358 U/mg; in [7] it was 10.1%. Also, the Activity in [8] came out at 0.7 U/mg; in experiment [9], 19.8%; in experiment [10], 38.4%.
`CC(=O)OC[C@H]1O[C@@H](NC(=S)N/N=C/c2ccc(F)cc2)[C@H](OC(C)=O)[C@@H](OC(C)=O)[C@H]1OC(C)=O`: the half-inhibitory concentration (IC50) in experiment [1] is 197 µM. The Activity in [2] stood at 17.1%; in experiment [3], 8.6 U/mg; in experiment [4], 8.51%; in [5], 67.2%; in [6], 351 U/mg; in experiment [7] it was 13.3%. Further, the results for the Activity in experiment [8], in experiment [9] and in experiment [10] were 0.69 U/mg, 34.3% and 55.6%, respectively.

Broadly, the IC50 is the concentration at which inhibition is half-maximal.
